The species entered for series [1] is Rattus norvegicus. The series can be described thus: Biodistribution in rat superior coliculus, expressed as percent I.D./g tissue. The series is classed as ADME, organism-based. The following applies: in vivo. The method in brief:
(§1)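 Male Sprague–Dawley rats (190–200 g) received 30 μCi (1.1 MBq) of the 18F-labelled tracer i.v. into a tail vein, formulated in physiological saline and given within 15 min of end of synthesis. Rats were decapitated at selected times, and the brain was removed and dissected on ice. Regions were weighed and gamma-counted alongside injected-dose aliquots, and values were expressed as % I.D./g tissue.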

The species named for series [2] is Rattus norvegicus. The series can be described thus: Biodistribution in rat thalamus, expressed as percent I.D./g tissue. Type of series: ADME, organism-based. The following applies: in vivo. The procedure, abridged: as §1
For series [3], the species on record is Rattus norvegicus. The series can be described thus: Biodistribution in rat cerebellum, expressed as percent I.D./g tissue. Type of series: ADME, organism-based. The following applies: in vivo. The method in brief:
as §1

Series [4] can be described thus: Binding affinity towards human Nicotinic acetylcholine receptor was determined using [3H]epibatidine.
A short description of series [5]: Binding affinity towards human Nicotinic acetylcholine receptor was determined using [3H]-cytisine.
Series [6] addresses Neuronal acetylcholine receptor; alpha4/beta2 (Homo sapiens, UniProt P17787+P43681). The series can be described thus: Binding affinity against human Nicotinic acetylcholine receptor alpha4-beta2.

What is called Ki is a measure of affinity in units of concentration, obtained from inhibition or displacement. A high value points to a looser hold on the target.

Neuronal acetylcholine receptor; alpha4/beta2, sequence (P17787 whole entry): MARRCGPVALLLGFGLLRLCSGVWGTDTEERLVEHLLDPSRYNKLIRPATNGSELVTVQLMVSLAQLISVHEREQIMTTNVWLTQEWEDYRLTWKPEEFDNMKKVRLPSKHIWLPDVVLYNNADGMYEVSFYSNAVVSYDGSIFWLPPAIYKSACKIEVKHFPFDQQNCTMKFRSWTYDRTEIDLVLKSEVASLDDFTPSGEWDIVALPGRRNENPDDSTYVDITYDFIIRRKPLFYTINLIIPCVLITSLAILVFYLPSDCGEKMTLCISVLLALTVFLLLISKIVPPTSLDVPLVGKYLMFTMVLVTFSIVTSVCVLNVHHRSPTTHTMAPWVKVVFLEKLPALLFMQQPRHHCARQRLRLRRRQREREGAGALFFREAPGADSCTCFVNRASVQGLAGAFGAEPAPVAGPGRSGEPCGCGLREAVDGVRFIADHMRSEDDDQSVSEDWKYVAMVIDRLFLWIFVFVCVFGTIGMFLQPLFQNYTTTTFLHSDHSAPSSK
Neuronal acetylcholine receptor; alpha4/beta2, sequence (P43681 whole entry): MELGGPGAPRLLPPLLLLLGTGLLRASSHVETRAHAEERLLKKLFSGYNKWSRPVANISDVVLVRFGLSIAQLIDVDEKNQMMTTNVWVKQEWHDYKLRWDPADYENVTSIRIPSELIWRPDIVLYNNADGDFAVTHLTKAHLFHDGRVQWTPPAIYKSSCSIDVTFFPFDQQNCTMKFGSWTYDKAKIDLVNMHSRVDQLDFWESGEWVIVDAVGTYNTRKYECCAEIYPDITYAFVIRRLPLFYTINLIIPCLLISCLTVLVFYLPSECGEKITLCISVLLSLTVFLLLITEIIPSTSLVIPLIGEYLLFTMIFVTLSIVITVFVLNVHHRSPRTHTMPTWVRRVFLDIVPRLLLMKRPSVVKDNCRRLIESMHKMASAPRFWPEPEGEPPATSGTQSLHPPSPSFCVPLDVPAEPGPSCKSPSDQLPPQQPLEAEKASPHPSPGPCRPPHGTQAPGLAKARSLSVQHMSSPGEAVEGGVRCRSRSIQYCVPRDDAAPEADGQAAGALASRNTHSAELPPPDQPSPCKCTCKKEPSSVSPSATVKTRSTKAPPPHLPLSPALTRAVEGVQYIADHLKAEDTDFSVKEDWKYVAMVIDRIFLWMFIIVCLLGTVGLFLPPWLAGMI

On to `Clc1ccc(C2CC3CCC2N3)cn1` (stereo not drawn) [EPIBATIDINE], for which the Biodistribution in the series filed under Rattus norvegicus [1], in the series listed under Rattus norvegicus [2] and in the series listed under Rattus norvegicus [3] was 0.2% in each case.
Turning to `Fc1ncccc1OC[C@@H]1CCN1`, the Biodistribution in the series listed under Rattus norvegicus [1] was determined as 0.2%; in the series filed under Rattus norvegicus [2] it was 0.3%; in the series listed under Rattus norvegicus [3], 0.2%. The Ki is 0.046 nM in series [4] and 0.048 nM in series [5].
Consider `O=c1cccc2n1CC1CNC[C@H]2C1` (single isomer, unassigned) [CYTISINICLINE], for which the Biodistribution in the series listed under Rattus norvegicus [1], in the series filed under Rattus norvegicus [2] and in the series filed under Rattus norvegicus [3] was 0.2% each time.
Take `CNC(=O)Oc1ccc2c(c1)[C@]1(C)CCN(C)[C@@H]1N2C` [PHYSOSTIGMINE]: the values for the Biodistribution in the series listed under Rattus norvegicus [1], in the series listed under Rattus norvegicus [2] and in the series filed under Rattus norvegicus [3] were 0.4%, 0.5% and 0.2%, respectively.
Regarding `CN1C2CCCC1CC(NC(=O)c1nn(C)c3ccccc13)C2` (stereo not drawn) [GRANISETRON], the values for the Biodistribution in the series listed under Rattus norvegicus [1], in the series filed under Rattus norvegicus [2] and in the series listed under Rattus norvegicus [3] were 0.6%, 0.9% and 0.2%, respectively.
In series [6], `c1cncc(OC[C@@H]2CCN2)c1` came in with a Ki of 0.05 nM.

The values above are taken from ChEMBL document CHEMBL1132247, “Synthesis and nicotinic acetylcholine receptor in vivo binding properties of 2-fluoro-3-[2(S)-2-azetidinylmethoxy]pyridine: a new positron emission tomography ligand for nicotinic receptors” (J Med Chem, 1999).
